Test results: ChEMBL document CHEMBL2434876, “Design, synthesis and biological evaluation of 2-substituted quinolines as potential antileishmanial agents” (Eur J Med Chem, 2013)
Calls of active or inactive are those of the source. The rule behind the calls is not given here.

Tests used:
[1] = Drug metabolism in hamster liver microsomes at 1 uM after 30 mins by LC-MS/MS analysis; format: ADME, Microsome; conditions: cricetinae, read-out: Drug metabolism
Procedure, shortened: (§1)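 Liver microsomes (1 mg/mL protein) in sodium phosphate buffer pH 7.4 with 5 mM NADPH, preincubated 10 min at 37°C. Test compound taken from a 200 µM acetonitrile:DMSO (96:4) stock. Samples analysed by LC/MS/MS as analyte/internal standard peak-area ratio. Percent metabolized at 30 min relative to 0 min; NADPH-free controls run in parallel.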

[2] = Drug metabolism in human liver microsomes at 1 uM after 30 mins by LC-MS/MS analysis; format: ADME, Microsome; conditions: read-out: Drug metabolism; procedure, shortened: as §1
[3] = Drug metabolism in mouse liver microsomes at 1 uM after 30 mins by LC-MS/MS analysis; format: ADME, Microsome; conditions: read-out: Drug metabolism; procedure, shortened: as §1
[4] = Cytotoxicity against African green monkey Vero cells after 72 hrs by MTT assay; format: cell-based; conditions: chlorocebus sabaeus
Procedure, shortened: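 Exponentially growing Vero cells (1 x 10^5/well) exposed 72 h at 37°C, 5% CO2, to 7-point threefold dilutions from 400 µM (DMSO stocks diluted in medium), with DMSO vehicle controls. MTT added for 2 h, formazan dissolved in DMSO, absorbance read at 544 nm. CC50 is the concentration halving viability versus medium-only cells; mean of two independent experiments.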

Leishmania donovani [5] = assay: Antileishmanial activity against Leishmania donovani MHOM/IN/80/Dd8 amastigotes infected in mouse J774A1 cells assessed as parasite growth inhibition after 72 hrs by luciferase reporter gene assay; format: functional, organism-based; conditions: MHOM/IN/80/Dd8, J774.A1, 72 h
Procedure, shortened: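 J774A.1 macrophages (4 x 10^3/well) in RPMI-1640 with 10% FCS for 24 h, then infected with stationary-phase luciferase-expressing promastigotes (4 x 10^4/well). Non-internalized parasites washed off after 24 h. Compounds given as 7-point serial dilution from 100 µM for 72 h at 37°C. Steady-Glo luminescence read; IC50 from four-parameter Hill fit, mean of two independent experiments.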

[6] = Selectivity index, ratio of CC50 for African green monkey Vero cells to IC50 for Leishmania donovani MHOM/IN/80/Dd8 amastigotes; format: functional
Procedure, shortened: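 Selectivity index is Vero CC50 divided by IC50 against intracellular L. donovani amastigotes in J774A.1 cells, each measured over 72 h.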

[7] = Volume of distribution at steady state in Swiss Albino mouse at 10 mg/kg, iv by LC-MS/MS analysis; format: ADME, organism-based; set-up: dose 10 mg/kg, route intravenous; conditions: in vivo, read-out: Vdss
Procedure, shortened: (§2)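 Male Swiss Albino mice, 8-12 weeks, 30-40 g, fasted 4 h pre-dose and fed 4 h post-dose. Parallel groups: 10 mg/kg IV tail-vein bolus or 50 mg/kg oral gavage. Sparse sampling, 3 mice per time point, from 0.083 (IV only) to 24 h. K2EDTA plasma analysed by LC-MS/MS (calibration 1–1000 ng/mL). Non-compartmental parameters; bioavailability from dose-normalized AUC ratio versus IV.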

[8] = Plasma clearance in Swiss Albino mouse at 10 mg/kg, iv by LC-MS/MS analysis; format: ADME, organism-based; set-up: dose 10 mg/kg, route intravenous; procedure, shortened: as §2
[9] = Elimination half life in Swiss Albino mouse at 10 mg/kg, iv by LC-MS/MS analysis; format: ADME, organism-based; set-up: dose 10 mg/kg, route intravenous; conditions: in vivo, read-out: beta t1/2 (converted); procedure, shortened: as §2
[10] = AUC (infinity) in Swiss Albino mouse at 10 mg/kg, iv by LC-MS/MS analysis; format: ADME, organism-based; set-up: time infinity, dose 10 mg/kg, route intravenous; conditions: plasma; procedure, shortened: as §2
[11] = AUClast in Swiss Albino mouse at 10 mg/kg, iv by LC-MS/MS analysis; format: ADME, organism-based; set-up: time 0 - last, dose 10 mg/kg, route intravenous; conditions: plasma; procedure, shortened: as §2
[12] = AUClast in Swiss Albino mouse at 50 mg/kg, po by LC-MS/MS analysis; format: ADME, organism-based; set-up: time 0 - last, dose 50 mg/kg, route oral; conditions: plasma; procedure, shortened: as §2
[13] = Cmax in Swiss Albino mouse at 50 mg/kg, po by LC-MS/MS analysis; format: ADME, organism-based; set-up: dose 50 mg/kg, route oral; conditions: in vivo; procedure, shortened: as §2
[14] = Cmax in Swiss Albino mouse at 10 mg/kg, iv by LC-MS/MS analysis; format: ADME, organism-based; set-up: dose 10 mg/kg, route intravenous; conditions: in vivo; procedure, shortened: as §2
[15] = Tmax in Swiss Albino mouse at 50 mg/kg, po by LC-MS/MS analysis; format: ADME, organism-based; set-up: dose 50 mg/kg, route oral; conditions: in vivo; procedure, shortened: as §2
[16] = Tmax in Swiss Albino mouse at 10 mg/kg, iv by LC-MS/MS analysis; format: ADME, organism-based; set-up: dose 10 mg/kg, route intravenous; conditions: in vivo; procedure, shortened: as §2
[17] = Metabolic stability in whole blood (unknown origin); format: ADME, tissue-based
[18] = Metabolic stability in plasma (unknown origin); format: ADME, cell-free
Leishmania donovani [19] = assay: Antileishmanial activity against Leishmania donovani MHOM/IN/80/Dd8 amastigotes infected in golden hamster assessed as parasite growth inhibition at 50 mg/kg, ip bid for 5 days measured on day 7 by Giemsa staining assay; format: functional; conditions: MHOM/IN/80/Dd8, ip, route intraperitoneal, read-out: GI
Procedure, shortened: (§3)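 Inbred golden hamsters, 40-45 g, infected intracardially with 1 x 10^7 L. donovani amastigotes. Animals with +1 spleen biopsy grade (5-15 amastigotes/100 nuclei) were randomized, 5-6 per group. Dosing in distilled water/PBS began 48 h after biopsy and ran 5 consecutive days. Post-treatment spleen biopsy on day 7, Giemsa count; percent inhibition corrected for initial count and untreated-control increase.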

Leishmania donovani [20] = assay: Antileishmanial activity against Leishmania donovani MHOM/IN/80/Dd8 amastigotes infected in golden hamster assessed as parasite growth inhibition at 50 mg/kg, ip qd for 5 days measured on day 7 by Giemsa staining assay; format: functional; procedure, shortened: as §3
[21] = Oral bioavailability in Swiss Albino mouse at 50 mg/kg by LC-MS/MS analysis; format: ADME, organism-based; conditions: in vivo; procedure, shortened: as §2
Leishmania donovani [22] = assay: Antileishmanial activity against Leishmania donovani MHOM/IN/80/Dd8 amastigotes infected in golden hamster assessed as parasite growth inhibition at 30 mg/kg, po qd for 5 days measured on day 7 by Giemsa staining assay; format: functional; conditions: read-out: GI; procedure, shortened: as §3
[23] = Solubility of the compound; format: physicochemical
Leishmania donovani [24] = assay: Antileishmanial activity against Leishmania donovani MHOM/IN/80/Dd8 amastigotes infected in golden hamster assessed as parasite growth inhibition at 50 mg/kg, po bid for 5 days measured on day 7 by Giemsa staining assay; format: functional; procedure, shortened: as §3

Compound	metabolised at 0.5 h, 1 µM [1]	metabolised at 0.5 h, 1 µM [2]	metabolised at 0.5 h, 1 µM [3]	CC50 at 72 h [4]	IC50 (Leishmania donovani [5])	Ratio CC50/IC50 [6]	further results
OC/C=C/c1cc(-c2ccc(F)cc2)c2cc(Cl)c(F)cc2n1	53%	25%	51%	24.6 µM	1.43 µM	–	–
NC(=O)/C=C/c1ccc2ccccc2n1	–	44%	97%	76.3 µM	20.4 µM	3.74	–
OC/C=C/c1cc(N2CCOCC2)c2cc(Cl)ccc2n1	88%	43%	56%	46.9 µM	4.4 µM	10.65	–
OC/C=C/c1cc(-c2cccc(F)c2)c2cc(Cl)c(F)cc2n1	59%	25%	40%	21.6 µM	1.79 µM	12.08	–
OC/C=C/c1cc(N2CCOCC2)c2cc(Cl)c(F)cc2n1 [listing 1 of 2 here]	66%	35%	45%	41.2 µM	0.22 µM	187.5	Vd [7]: 7.54 L/kg; clearance [8]: 865 mL/min/kg; half-life [9]: 28.2 min; AUC(0-inf) [10]: 193 ng·h/mL; AUC(0-t) [11]: 193 ng·h/mL; AUC(0-t) [12]: 6.88 ng·h/mL; Cmax [13]: 19.7 ng/mL; Cmax [14]: 2230 ng/mL; Tmax [15]: 15 min; Tmax [16]: 4.8 min; Stability [17]: Unstable; Stability [18]: Stable; inhibition in vivo at 50 mg/kg (Leishmania donovani [19]): 77.2%; inhibition in vivo at 50 mg/kg (Leishmania donovani [20]; MHOM/IN/80/Dd8, ip, route intraperitoneal, read-out: GI): 25.4%; bioavailability [21]: 0.7%
OC/C=C/c1cc(N2CCCCC2)c2cc(Cl)c(F)cc2n1	100%	39%	81%	22.3 µM	2.84 µM	7.86	–
CCCCCCCCCCCCCCCCOP(=O)([O-])OCC[N+](C)(C)C [MILTEFOSINE]	–	–	–	52.7 µM	–	6.27	inhibition in vivo at 30 mg/kg (Leishmania donovani [22]): 96.5%
N#C/C=C/c1ccc2ccccc2n1	–	100%	100%	155 µM	28.6 µM	5.41	–
COc1ccc2nc(/C=C/CO)ccc2c1	–	–	–	45.9 µM	32.4 µM	1.42	–
OC/C=C/c1ccc2cc(Cl)ccc2n1	–	87%	100%	28.9 µM	0.86 µM	33.59	–
OC/C=C/c1cc(Oc2ccc(F)cc2)c2cc(Cl)ccc2n1	94%	27%	33%	35.4 µM	1.96 µM	18.07	–
OC/C=C/c1cc(-c2ccc(F)cc2)c2cc(Cl)ccc2n1	–	25%	83%	32.5 µM	1.57 µM	20.71	–
OC/C=C/c1ccc2cc(F)ccc2n1	–	76%	100%	51.2 µM	17.9 µM	2.86	–
CCCc1ccc2ccccc2n1	–	98%	100%	126 µM	> 100 µM	<1.25	–
CC1CN(c2cc(/C=C/CO)nc3cc(F)c(Cl)cc23)CC(C)O1 (stereo not drawn)	99%	17%	50%	41.3 µM	4.75 µM	8.97	–
OC/C=C/c1ccc2cc(Cl)c(F)cc2n1	–	50%	60%	79.6 µM	14.3 µM	5.54	–
CN1CCN(c2cc(/C=C/CO)nc3cc(F)c(Cl)cc23)CC1	89%	27%	27%	44.6 µM	5.88 µM	7.58	–
CN(C)c1cc(/C=C/CO)nc2cc(F)c(Cl)cc12	–	–	–	41.6 µM	23 µM	1.8	–
COc1cc2nc(/C=C/CO)cc(N3CCOCC3)c2cc1Cl	86%	31%	44%	51.8 µM	3.72 µM	13.92	–
FC/C=C/c1ccc2ccccc2n1	–	100%	100%	38.6 µM	6.68 µM	5.77	solubility [23]: > 1000 µg/mL
O=C(O)/C=C/c1ccc2ccccc2n1	–	–	–	> 400 µM	50.2 µM	>7.96	–
COc1ccc(-c2cc(/C=C/CO)nc3cc(F)c(Cl)cc23)cc1	23%	14%	30%	26.8 µM	1.2 µM	22.26	growth inhibition (GI) (Leishmania donovani [24]): inactive
OC/C=C/c1cc(N2CCOCC2)c2cc(Cl)c(F)cc2n1 [listing 2 of 2 here]	–	–	–	–	–	–	inhibition in vivo at 50 mg/kg (Leishmania donovani [24]; read-out: GI): 84.3%
OCC#Cc1ccc2ccccc2n1	–	22%	99%	26.2 µM	10.7 µM	2.45	–
COc1ccc(-c2cc(/C=C/CO)nc3ccc(Cl)cc23)cc1	–	8%	34%	37.1 µM	0.22 µM	168.72	–
OC/C=C/c1ccc2c(F)c(Cl)ccc2n1	–	–	–	19.5 µM	4.1 µM	4.76	–
OC/C=C/c1ccc2ccccc2n1	–	96%	100%	31.9 µM	10 µM	3.17	growth inhibition (GI) (Leishmania donovani [20]): inactive
